Data as given in PMC6933791 (ACS Omega, 2019).

What was measured:
A549 cells [1] = test: Cell binding of radiolabeled compound; design: species or system human
Summary of the method: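 A549 and MRC-5 cells were grown in DMEM with 10% FBS and 1% penicillin/streptomycin (37 °C, 5% CO2), trypsinised, resuspended in PBS pH 7.4 and trypan-blue counted. Labelled test compound (0.1 μM), 99mTc-chelator alone (1.3 μM), or test compound plus 10-fold excess unlabelled cardenolide was shaken with 250 000 viable cells/tube (140 rpm, 120 min, 37 °C). Pellets were counted. Three biological × three technical replicates.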

[2] = Radiochemical stability in plasma; type: in vitro ADME; details: 37 °C, under agitation, up to 24 h
Summary of the method: (§1)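 The 99mTc-labelled test compound was incubated in 0.9% NaCl at 23 °C or in plasma at 37 °C with agitation. Samples were taken at 1, 2, 4, 8 and 24 h. Radiochemical purity was measured by TLC in acetone (free pertechnetate) and glacial acetic acid/water 15:85 (99mTcO2), with strips counted by scintillation. There were 6 samples per time point, each assessed in duplicate.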

A549 cells [3] = test: MTT cell viability assay, A549; type: cell-based; details: read-out: IC50 A549 cell line, 48 h, human non-small-cell lung cancer A549
Summary of the method: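 A549 cells (1 × 10^4/well), cultured in DMEM with 10% FBS and antibiotics, were exposed to a range of concentrations of the […] test compound for 48 h. MTT was added (1 mg/mL final) for 4 h at 37 °C, formazan was dissolved in DMSO, and absorbance was read at 570 nm. Cells given 0.5% DMSO defined 100% viability. IC50 came from dose–response curves.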

[4] = Biodistribution in healthy mice; type: in vivo, BALB/c mice; details: i.v.
[5] = tested on: Na+/K+-ATPase α1,2,3 subunit of the porcine cortex; test: Na+/K+-ATPase inhibition assay; type: biochemical; details: 0.1 μM compound, 30 min co-incubation, positive control = 100% activity
Summary of the method: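 Porcine cortex Na+/K+-ATPase (α1,2,3; 0.05 U/mL) was preincubated 30 min with test compound (0.1 μM) in 40 mM Tris–HCl pH 7.5, 80 mM NaCl, 1 mM EDTA and 8 mM MgAc2. ATP (4 mM) was then added and the reaction stopped after 30 min. Released Pi was read by malachite green at 600 nm after subtracting the no-enzyme control. Uninhibited enzyme defined 100% activity. Run in triplicate.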

MRC-5 cells = test: MTT cell viability assay, MRC-5; type: cell-based; details: read-out: IC50 non-tumor MRC-5 cell line, 48 h, human fetal lung fibroblast MRC-5
[6] = Radiochemical stability in saline; type: physicochemical; details: NaCl 0.9% (w/v), room temperature (23 °C), up to 24 h
Summary of the method: as §1

[7] = Blood clearance in healthy mice; type: in vivo; details: healthy BALB/c mice, i.v. tail vein
Summary of the method: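 Female BALB/c mice (20 g, 8 weeks old; n = 6 per time point) received 100 μL (3.7 MBq) of diluted 99mTc-labelled test compound (final volume 1800 μL) by tail vein. Blood was sampled at 5, 15, 30, 60, 120 and 240 min, weighed and counted for radioactivity. Percent injected dose per mL blood (%ID/mL) was plotted against time.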

With ^99mTc-DTPA–digitoxigenin the “Binding to A549 cells when co-incubated with free digitoxigenin” value (A549 cells [1]; 0.1 μM, 10-fold excess of free digitoxigenin, 2 h) was “reduced to the rate of non-tumor MRC-5 cells”, the “Binding to A549 cells compared with non-tumor MRC-5 cells” value (A549 cells [1]; 0.1 μM, 2 h incubation, 37 °C) was “significantly higher binding” and the “Radiochemical stability in plasma” value [2] was “remained stable”. The IC50 (A549 cells [3]) was 120 nM, the “Biodistribution, blood” value ([4]; 30 min) was 0.51 %ID/g and the “Biodistribution, heart” value ([4]; 30 min) was 0.31 %ID/g. The “Biodistribution, intestine” value ([4]; 30 min) was 24.97 %ID/g, the “Biodistribution, kidney” value ([4]; 30 min) was 1.64 %ID/g and the “Biodistribution, liver” value ([4]; 30 min) was 4.74 %ID/g. For the same compound, the “Biodistribution, lungs” value ([4]; 30 min) was 1.46 %ID/g, the “Biodistribution, muscle” value ([4]; 30 min) was 0.50 %ID/g and the “Biodistribution, spleen” value ([4]; 30 min) was 0.90 %ID/g. For the same compound, the “Biodistribution, thyroid” value ([4]; 30 min) was 0.59 %ID/g, the “Biodistribution, blood” value ([4]; 2 h) was 0.43 %ID/g and the “Biodistribution, heart” value ([4]; 2 h) was 0.32 %ID/g. For the same compound, the “Biodistribution, intestine” value ([4]; 2 h) was 27.06 %ID/g, the “Biodistribution, kidney” value ([4]; 2 h) was 1.48 %ID/g and the “Biodistribution, liver” value ([4]; 2 h) was 2.34 %ID/g. The “Biodistribution, lungs” value ([4]; 2 h) was 0.6 %ID/g, the “Biodistribution, muscle” value ([4]; 2 h) was 0.26 %ID/g and the “Biodistribution, spleen” value ([4]; 2 h) was 0.85 %ID/g. The “Biodistribution, thyroid” value ([4]; 2 h) was 0.59 %ID/g, the “Na+/K+-ATPase enzymatic activity remaining” value [5] was “less than 50%” and the IC50 (MRC-5 cells) was 780 nM. For the same compound, the “Radiochemical stability in saline” value [6] was “remained stable” and the Blood half-life [7] was 11.7 min.
For `O=C(O)CN(CCN(CC(=O)O)CC(=O)O)CCN(CC(=O)O)CC(=O)O` [DTPA, diethylenetriaminepentaacetic acid], the “Na+/K+-ATPase enzymatic activity remaining” value [5] was “no influence”.
With `O=C([O-])CN(CCN(CC(=O)[O-])CC(=O)[O-])CCN(CC(=O)[O-])CC(=O)[O-].[99Tc+4]` [^99mTc-DTPA, reference compound] the “Affinity to A549 cancer cells” value (A549 cells [1]; 1.3 μM, 2 h incubation, 37 °C) was “low affinity”.
For `C[C@]12CC[C@H](O)C[C@H]1CC[C@@H]1[C@@H]2CC[C@]2(C)[C@@H](C3=CC(=O)OC3)CC[C@]12O` [DIG, digitoxigenin], the “Na+/K+-ATPase enzymatic activity remaining” value [5] was “less than 50%”.
